Cneo AK release: Cryptococcus neoformans lysis via adenylate kinase release | lysis activity, % at 15 µM | C. neoformans lysis, adenylate kinase release luminescence, 4 h; normalised: neutral wells 0, clomiphene wells 100 | 360,000 tested, 0.2% active;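 active = mean lysis activity across replicates of at least 80%, whatever share of replicates individually reach that level; inactive = mean lysis activity below 80%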
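Assay system: Cryptococcus neoformans yeast cells / Dosing: single-point compound dose / Timing: 4 h at 37 °C static, read 1 h later / Measured by: luminescence of released adenylate kinase using an AK detection reagent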
F508del corr: correctors of CFTR F508del function in bronchial epithelial cells. CFBE cells, YFP halide quenching; stimulated with forskolin plus potentiator P3; % fluorescence drop versus neutral controls. activity (quench increase), % at 7.58 µM. 350,000 tested, 0.36% active. AID 720511;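 active = mean added fluorescence quench of at least 8% versus neutral control, with both replicates also reaching 8%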;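 note: cells transiently co-express mutant CFTR-F508del with the halide-sensitive YFP; corrector assay measuring rescue of mutant channel to the surface after 24 h compound exposure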
CaV13 ICDI inh: Primary screen for inhibitors of IQ motif and Ca2+-dependent inactivation inhibitor domain binding in CACNA1D, Förster resonance energy transfer in living cells, …; HEK cells, CFP/YFP FRET ICDI-IQ, plate reader, 10 min; percent FRET-ratio fall versus neutral wells; inhibition, % at 12.3 µM; 340,000 tested, 0.098% active;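 active = mean replicate inhibition of at least 30% and at least 1% of replicates passing that level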;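 note: 0% = median of the neutral control wells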
Ecoli rRNA inh: inhibitors of bacterial rRNA selective over humanized ribosomes. E. coli WT GFP vs humanized-ribosome RFP mutants, fluorescence, 24 h; hits give low values; DMSO median 0, no signal -100. GFP signal change (wild-type ribosome), % (no concentration beside the values). 350,000 tested, 1.6% active. AID 720706;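 active = significant combined selectivity score with lowered wild-type GFP, culture density cut under 30%, mutant RFP and density less affected; inactive = any of these conditions unmet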
* marks the source's active call; other numbers are inactive results; x = not tested or not shown. In the library only some 1.7% were active in any assay of this set; here they are far more common.

SMILES | Cneo AK release | F508del corr | CaV13 ICDI inh | Ecoli rRNA inh
CCCCCCSC1=C(C#N)C(=O)NC2(CCCCC2)S1 | 1 | x | -9 | x
COC(=O)CN1C(=O)C2(OCCCO2)c2cc(Br)ccc21 | -1 | x | -4 | 3
Cc1cccc(NC(=O)c2nc[nH]c2C(=O)N(C)CCO)c1 | x | -3 | -4 | -40*
COCC(=O)N1[C@H](C#N)[C@H](c2ccc(C#Cc3ccccc3F)cc2)[C@H]1CO | 83* | 2 | x | -11
O=C(c1ccncc1)N1C[C@H]2[C@@H](c3ccccc31)[C@H](CO)N2C(=O)Nc1ccccc1Cl | -1 | -1 | x | 0
CC(O)CNc1nc(N)[nH]c(=O)c1N=Nc1ccccc1 (stereo not drawn) | 0 | 11* | -10 | 19
COc1ccc(-c2csc(NC(=S)NC(=O)/C=C/c3ccco3)n2)cc1Br | 0 | 9.4* | -20 | -41*
O=[N+]([O-])c1ccccc1N/N=C1\CC2CC=CC12 (stereo not drawn) | x | 0 | -18 | -29*
Cc1nc(N/N=C/c2ccc(O)cc2O)cc(N2CCOCC2)n1 | -3 | -2 | 1 | -37*
C[C@H]1CN(C)C(=O)Cc2cc(N(C)C)ccc2O[C@@H]1CN(C)S(C)(=O)=O | x | x | x | 3
CCCC(=O)N1CCN(c2ccc(NC(=S)NC(=O)c3cccc(C)c3)cc2)CC1 | 3 | 3 | -7 | -20*
CCCn1cnc2cc(NCc3cccc(OC)c3O)ccc21 | 0 | x | -3 | x
Nc1nc(O)c(N=Nc2ccc(S(N)(=O)=O)cc2)c(=O)[nH]1 | x | -1 | -19 | 13
CCCNC(=O)N1[C@H](C#N)[C@H](c2ccc(C#Cc3ccc(F)cc3)cc2)[C@@H]1CO | -2 | 8.4* | x | -8
COCC(=O)N1[C@@H](C#N)[C@@H](c2ccc(C#Cc3ccccc3F)cc2)[C@@H]1CO | 0 | 1 | x | -35
CC(C)N1C(=O)C2(OCCCO2)c2cc(Br)ccc21 | 84* | -4 | -3 | 5
COC(=O)C1=C(C)Nc2nc(-c3ccccc3)nn2C1c1ccc(C)o1 (stereo not drawn) | -2 | 0 | -2 | -22*
N#C[C@@H]1[C@H](c2ccccc2)[C@@H](CO)N1C(=O)Cc1ccccc1 | 0 | 0 | x | -1
CN1c2ccc(Br)cc2[C@H]2[C@H](CCN2C(=O)Cc2cccnc2)[C@H]1CO | 5 | 3 | x | 1
CCOc1cccc(C(=O)Nc2ccc(N3CCCC3)cc2)c1 | 2 | -4 | -1 | -19*
CCSc1nc2ccccc2c(=O)n1Cc1ccc(F)cc1 | x | -2 | 3 | -19*
COCCn1c(SCc2ccc(F)cc2)nc2ccccc2c1=O | 2 | -3 | -2 | -26
Nc1ncnc2c1ncn2[C@@H]1O[C@H](CO)[C@@H](O)[C@H]1O | 0 | 2 | -6 | x
C=CCN1C(=O)[C@]2(CCS(=O)(=O)c3ccccc3)N=C(c3ccc(OCCCO)cc3)O[C@@H]2c2ccccc21 | x | 0 | x | x
CC1CCCC(NCC(O)COC(c2ccc(F)cc2)c2ccc(F)cc2)C1C (stereo not drawn) | 9 | -5 | -7 | -53*
SMILES | Cneo AK release | F508del corr | CaV13 ICDI inh | Ecoli rRNA inh
O=C(c1cccnc1)N1CCC(Oc2ccc(C(=O)N3CCCC(O)C3)cc2)CC1 (stereo not drawn) | 111* | -2 | -4 | 9
O=S1(=O)c2ccc(Br)cc2OC2CCCN1C2 (stereo not drawn) | x | 1 | -10 | -6
C[C@@H]1CC=CCCNC(=O)[C@H](C)N(C)C(=O)c2ccccc2O1 (mixture of isomers) | x | x | x | 3
COc1ccc(S(=O)(=O)N2CC[C@@H]3[C@H](CO)N(C)c4ccc(-c5ccc(F)cc5)cc4[C@@H]32)cc1 | -18 | 11* | x | -1
C[C@@H]1CCCCO[C@H](CN(C)S(C)(=O)=O)[C@H](C)CN([C@@H](C)CO)C(=O)c2cc(NC(=O)Nc3ccc(C(F)(F)F)cc3)ccc2O1 | x | x | x | 0
COc1ccc(S(=O)(=O)N2CC[C@@H]3[C@H]2c2cc(-c4ccc(F)cc4)ccc2N(C)[C@H]3CO)cc1 | -8 | -1 | x | 0
O=C(COc1ccc2ccccc2c1Br)N1CCCC1 | 0 | -1 | -7 | -26*
[N-]=[N+]=Nc1ccccc1C[C@]1(C(=O)NCc2ccccc2)COC(c2ccc(OCCCO)cc2)=N1 | -1 | 0 | x | x
O=C(O)c1nn2c(C(F)(F)F)cc(-c3cccs3)nc2c1Cl | x | x | -3 | -20*
C[C@@H]1CN([C@H](C)CO)S(=O)(=O)c2ccc(-c3cccc(F)c3)cc2O[C@H]1CN(C)C(=O)Nc1cc(F)ccc1F | -2 | -2 | x | -3
COc1cccc(CNC(=O)C[C@@H]2CC[C@H](NC(C)=O)[C@@H](CO)O2)c1 | 51 | -3 | x | 1
CC(C)Oc1cccc(C(=O)NC(=S)Nc2ccc(N3CCN(C)CC3)cc2)c1 | -6 | 4 | -4 | -18*
COCC(C)n1c(SCc2cc(=O)n3cc(C)ccc3n2)nc2ccccc2c1=O (stereo not drawn) | -1 | 6 | -7 | -27*
CN1c2ccc(-c3ccc(F)cc3)cc2[C@H]2[C@H](CCN2S(=O)(=O)c2cccc(F)c2)[C@H]1CO | 104* | 16* | x | 2
CN1c2ccc(Br)cc2[C@@H]2[C@@H](CCN2C(=O)Cc2cccnc2)[C@@H]1CO | 90* | 1 | x | -3
Cc1nc(N/N=C/c2cccc(F)c2)cc(N2CCOCC2)n1 | -3 | 0 | -20 | -3
C[C@@H]1CN([C@@H](C)CO)C(=O)c2cc(NC(=O)Nc3ccccc3)ccc2O[C@@H](C)CCCCO[C@H]1CN(C)Cc1ccc2c(c1)OCO2 | 0 | 0 | x | -1
Cc1ccc(S(=O)(=O)Nc2ccc3c(c2)C(=O)N([C@@H](C)CO)C[C@H](C)[C@H](CN(C)S(=O)(=O)c2ccc(F)cc2)O3)cc1 | x | 0 | x | -3
COc1ccc(-c2csc(NC(=S)NC(=O)/C=C/c3ccc(C(C)C)cc3)n2)cc1OC | 4 | 1 | x | 14
Oc1ccc(/C=N/Nc2cc(N3CCOCC3)nc(N3CCOCC3)n2)cc1O | x | x | -19 | -25*
CCC(=O)N1CCN(c2ccc(NC(=S)NC(=O)c3ccc(OC)c([N+](=O)[O-])c3)cc2)CC1 | x | 0 | -6 | -4
N#C[C@H]1[C@@H](c2ccc(-c3cccc(F)c3)cc2)[C@H](CO)N1C(=O)NC1CCCC1 | 0 | 0 | x | -13
O=C(NCc1ccc(F)cc1)c1ccccc1OCc1ccccc1 | -5 | x | 0 | -38*
S=c1[nH]nc(SCc2ccccc2)c2[nH]cnc12 | 0 | 2 | -10 | -17*
CSCCC(NC(=O)c1ccccc1)C(=O)NCCCSc1ccccc1 (stereo not drawn) | 1 | -1 | -13 | -23*
O=S1(=O)c2ccc(Br)cc2OCCC2CCCCN21 (stereo not drawn) | x | -4 | -7 | -21*
C[C@@H]1CN([C@H](C)CO)C(=O)c2cccc(NC(=O)Nc3ccc(C(F)(F)F)cc3)c2O[C@@H]1CN(C)Cc1ccc(C(=O)Nc2ccccc2N)cc1 | x | 0 | x | -9

Screens from PubChem.
